Among the data in ChEMBL document CHEMBL4480417, “Methylsulfonylated Polyketides Produced by Neosartorya udagawae HDN13-313 via Exogenous Addition of Small Molecules” (J Nat Prod, 2019) are Activity values, retold here.

The source made the active and inactive calls. The rule behind the calls is not given here.

The test system of one series is HeLa. As to the kind of experiment: Cytotoxicity against human HeLa cells at 30 uM after 72 hrs by MTT assay. It is filed as cell-based.
Another series relates to K562. As to the kind of experiment: Cytotoxicity against human K562 cells at 30 uM after 72 hrs by MTT assay. It counts as cell-based. As to conditions: k562, 72 h. (Tetrazolium assays rely on reduction of a dye to a coloured formazan, in cell work by metabolically active cells.)
Another series has as its system HL-60. As to the kind of experiment: Cytotoxicity against human HL60 cells at 30 uM after 72 hrs by MTT assay. It is filed as cell-based. As to conditions: hl-60, 72 h.
A further series has as its system HCT-116. As to the kind of experiment: Cytotoxicity against human HCT116 cells at 30 uM after 72 hrs by MTT assay. As to conditions: hct-116, 72 h. It counts as cell-based.
The test system of another series is HepG2. Description: Lipid lowering activity in human HepG2 cells assessed as reduction in oleic acid-induced lipid accumulation at 10 uM after 24 hrs by oil red O staining based spectrophotometric method. It counts as functional, cell-based. In a few lines:
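HepG2 cells in log phase seeded at 1.2 × 10^4 cells/well, grown 12 h to 70–80% confluence, then serum-starved 12 h in serum-free DMEM. Oleic acid added (final 80 μM) with test agent or simvastatin (final 10 μM), 24 h. Blank: DMEM only; OA alone as negative control. Cells fixed in 4% paraformaldehyde, rinsed with 60% 2-propanol, stained with 0.3% Oil Red O for 1 h, dye dissolved in DMSO, OD 358 nm; ≥3 experiments, mean ± SEM.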

On to `COc1c(O)c(O)c(C)c(S(C)(=O)=O)c1O`, for which the Activity entry with HeLa, in the series with K562, with HL-60 and in the series with HCT-116 was “Non-Toxic” in each case.
As to `COc1c(O)ccc2c(=O)oc3cc(CO)cc(O)c3c(=O)c12`, the Activity entry with HeLa, in the series on K562, in the series with HL-60 and in the series with HCT-116 was “Non-Toxic” throughout.
With `CCC(C)(C)C(=O)O[C@H]1C[C@@H](C)C=C2C=C[C@H](C)[C@H](CC[C@@H]3C[C@@H](O)CC(=O)O3)[C@H]21`, in the series with HepG2, the outcome was Active.
For the compound `COc1cc(S(C)(=O)=O)cc2c(=O)oc3cc(CO)cc(O)c3c(=O)c12`, the result in the series on HepG2 was Active. Besides, the Activity entry with HeLa, in the series with K562, in the series on HL-60 and in the series on HCT-116 was “Non-Toxic” throughout.
